Measurements published in ChEMBL document CHEMBL3351966, “Structural manipulation on the catecholic fragment of dopamine D(1) receptor agonist 1-phenyl-N-methyl-benzazepines” (Eur J Med Chem, 2014).

Legend:
[1] = biological target: 5-hydroxytryptamine receptor 2A (Homo sapiens, UniProt P28223); experiment: Displacement of [3H]ketanserin from human 5HT2A receptor expressed in HEK293 cell membranes by liquid scintillation counting based competition binding assay
Outline: (§1)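 Competition binding on membranes from stably transfected cell lines ([…]), clones selected with G418. Buffer 50 mM Tris, 4 mM MgCl₂, pH 7.4 with 0.7 nM radioligand and increasing compound concentrations. Duplicate tubes incubated at 30 °C for 50 min, then rapid filtration through GF/B filters and cold-buffer wash. Compounds from 10^-1 M DMSO stock. Ki as mean of three to five experiments, racemates.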

D(1A) dopamine receptor = D(1A) dopamine receptor (Homo sapiens, UniProt P21728); experiment: Displacement of [3H]SCH23390 from human dopamine D1 receptor expressed in HEK293 cell membranes by liquid scintillation counting based competition binding assay; outline: as §1
[2] = biological target: T1, 5-hydroxytryptamine receptor 1A (Rattus norvegicus, UniProt P19327); experiment: Displacement of [3H]8-OH-DPAT from rat 5HT1A receptor expressed in CHO cell membranes by liquid scintillation counting based competition binding assay; outline: as §1
T1 sequence (P19327 whole entry): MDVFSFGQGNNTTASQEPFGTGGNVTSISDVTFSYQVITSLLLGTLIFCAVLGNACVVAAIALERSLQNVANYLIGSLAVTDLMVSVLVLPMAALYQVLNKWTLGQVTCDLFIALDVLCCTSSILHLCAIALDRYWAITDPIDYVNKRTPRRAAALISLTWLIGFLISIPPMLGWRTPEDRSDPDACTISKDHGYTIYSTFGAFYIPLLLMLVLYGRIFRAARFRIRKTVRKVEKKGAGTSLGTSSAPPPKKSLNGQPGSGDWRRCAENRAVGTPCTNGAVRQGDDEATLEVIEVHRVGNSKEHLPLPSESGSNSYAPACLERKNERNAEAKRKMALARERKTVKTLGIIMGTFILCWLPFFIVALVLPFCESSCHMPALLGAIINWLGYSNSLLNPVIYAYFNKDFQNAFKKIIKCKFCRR

D(2) dopamine receptor = D(2) dopamine receptor (Homo sapiens, UniProt P14416); experiment: Displacement of [3H]spiperone from human dopamine D2 receptor expressed in HEK293 cell membranes by liquid scintillation counting based competition binding assay; outline: as §1
D(3) dopamine receptor = D(3) dopamine receptor (Homo sapiens, UniProt P35462); experiment: Displacement of [3H]spiperone from human dopamine D3 receptor expressed in HEK293 cell membranes by liquid scintillation counting based competition binding assay; outline: as §1
D(3) dopamine receptor, sequence (P35462 whole entry): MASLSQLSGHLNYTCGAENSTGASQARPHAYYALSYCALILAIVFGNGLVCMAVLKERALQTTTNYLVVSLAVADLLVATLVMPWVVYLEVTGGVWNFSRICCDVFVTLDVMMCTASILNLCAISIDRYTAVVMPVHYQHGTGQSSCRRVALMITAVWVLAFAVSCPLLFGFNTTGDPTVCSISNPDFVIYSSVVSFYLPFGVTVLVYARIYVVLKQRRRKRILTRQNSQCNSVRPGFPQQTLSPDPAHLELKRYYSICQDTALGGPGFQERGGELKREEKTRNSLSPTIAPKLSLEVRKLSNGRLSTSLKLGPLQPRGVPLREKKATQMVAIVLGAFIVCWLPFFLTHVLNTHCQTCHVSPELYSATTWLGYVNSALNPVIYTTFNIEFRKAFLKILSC

D(1A) dopamine receptor, sequence (P21728 whole entry): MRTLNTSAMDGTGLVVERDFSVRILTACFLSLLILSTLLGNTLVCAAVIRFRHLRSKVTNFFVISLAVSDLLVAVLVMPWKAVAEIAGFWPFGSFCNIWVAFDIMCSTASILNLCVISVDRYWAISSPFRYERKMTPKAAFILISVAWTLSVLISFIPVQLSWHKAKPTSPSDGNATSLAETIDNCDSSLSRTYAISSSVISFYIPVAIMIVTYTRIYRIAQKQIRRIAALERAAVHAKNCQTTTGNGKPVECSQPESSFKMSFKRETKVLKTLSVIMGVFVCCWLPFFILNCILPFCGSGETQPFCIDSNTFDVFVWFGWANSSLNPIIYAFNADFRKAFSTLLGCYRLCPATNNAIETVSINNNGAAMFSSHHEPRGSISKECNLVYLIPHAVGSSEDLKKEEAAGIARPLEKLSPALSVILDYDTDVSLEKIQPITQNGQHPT
D(2) dopamine receptor, sequence (P14416 whole entry): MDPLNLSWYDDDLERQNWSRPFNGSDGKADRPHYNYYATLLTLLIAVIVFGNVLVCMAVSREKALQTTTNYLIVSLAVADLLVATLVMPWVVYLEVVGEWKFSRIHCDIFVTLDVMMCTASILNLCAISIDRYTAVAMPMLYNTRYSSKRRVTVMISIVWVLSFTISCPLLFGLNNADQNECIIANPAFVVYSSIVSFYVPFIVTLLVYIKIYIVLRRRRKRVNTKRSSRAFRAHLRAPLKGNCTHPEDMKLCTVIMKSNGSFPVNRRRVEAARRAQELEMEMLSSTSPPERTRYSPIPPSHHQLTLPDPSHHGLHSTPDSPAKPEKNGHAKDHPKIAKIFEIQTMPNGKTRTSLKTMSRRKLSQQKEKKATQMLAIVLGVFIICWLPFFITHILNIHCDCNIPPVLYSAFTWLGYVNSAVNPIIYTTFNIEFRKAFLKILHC
5-hydroxytryptamine receptor 2A, sequence (P28223 whole entry): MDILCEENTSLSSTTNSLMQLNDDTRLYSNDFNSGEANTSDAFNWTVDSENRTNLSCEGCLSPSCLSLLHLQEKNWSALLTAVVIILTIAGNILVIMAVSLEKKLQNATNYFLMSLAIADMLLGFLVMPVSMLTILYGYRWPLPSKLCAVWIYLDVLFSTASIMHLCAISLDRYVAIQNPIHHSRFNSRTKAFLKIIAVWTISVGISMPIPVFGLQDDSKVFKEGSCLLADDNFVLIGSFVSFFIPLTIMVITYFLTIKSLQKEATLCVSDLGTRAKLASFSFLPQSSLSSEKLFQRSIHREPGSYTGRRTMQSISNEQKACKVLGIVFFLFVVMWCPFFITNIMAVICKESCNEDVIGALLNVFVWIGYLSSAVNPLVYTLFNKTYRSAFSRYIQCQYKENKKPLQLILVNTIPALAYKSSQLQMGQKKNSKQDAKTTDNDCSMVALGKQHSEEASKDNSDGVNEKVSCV

SMILES	Ki [1]	Ki (D(1A) dopamine receptor)	Ki [2]	Ki (D(2) dopamine receptor)	Ki (D(3) dopamine receptor)
CN1CCc2ccc(O)cc2C(c2ccccc2)C1 (racemic)	133 nM	207 nM	> 1000 nM	> 1000 nM	> 1000 nM
CN1CCc2cc(N)c(O)cc2C(c2ccccc2)C1 (racemic)	> 1000 nM	334 nM	> 1000 nM	> 1000 nM	> 1000 nM
CN1CCc2cc(O)ccc2C(c2ccccc2)C1 (racemic)	–	> 1000 nM	–	> 1000 nM	> 1000 nM
CN1CCc2cc(O)c(N)cc2C(c2ccccc2)C1 (racemic)	> 1000 nM	351 nM	> 1000 nM	> 1000 nM	> 1000 nM
CN1CCc2cc(NCc3ccccc3)c(O)cc2C(c2ccccc2)C1 (racemic)	4.52 nM	665 nM	> 1000 nM	> 1000 nM	> 1000 nM
CN1CCc2cc(NCc3cccc(Cl)c3)c(O)cc2C(c2ccccc2)C1 (racemic)	10.3 nM	277 nM	479 nM	> 1000 nM	–
Cc1cccc(CNc2cc3c(cc2O)C(c2ccccc2)CN(C)CC3)c1 (racemic)	9.95 nM	370 nM	> 1000 nM	> 1000 nM	–
Cc1ccccc1CNc1cc2c(cc1O)C(c1ccccc1)CN(C)CC2 (racemic)	192 nM	292 nM	> 1000 nM	> 1000 nM	–
Cc1ccc(CNc2cc3c(cc2O)C(c2ccccc2)CN(C)CC3)cc1 (racemic)	862 nM	756 nM	> 1000 nM	> 1000 nM	–
CC(=O)Nc1cc2c(cc1O)C(c1ccccc1)CN(C)CC2 (racemic)	–	> 1000 nM	–	> 1000 nM	–
CN1CCc2cc(-n3cccc3)c(O)cc2C(c2ccccc2)C1 (racemic)	–	> 1000 nM	–	> 1000 nM	–
Cc1ccc(-c2cc3c(cc2O)C(c2ccccc2)CN(C)CC3)cc1 (racemic)	–	> 1000 nM	–	> 1000 nM	> 1000 nM
Cc1cccc(-c2cc3c(cc2O)C(c2ccccc2)CN(C)CC3)c1 (racemic)	163 nM	216 nM	> 1000 nM	> 1000 nM	> 1000 nM
Cc1ccccc1-c1cc2c(cc1O)C(c1ccccc1)CN(C)CC2 (racemic)	–	912 nM	–	> 1000 nM	–
CN1CCc2cc(-c3ccc4ccccc4c3)c(O)cc2C(c2ccccc2)C1 (racemic)	–	> 1000 nM	–	> 1000 nM	–
CN1CCc2cc(-c3ccc(O)cc3)c(O)cc2C(c2ccccc2)C1 (racemic)	826 nM	349 nM	> 1000 nM	> 1000 nM	–
CN1CCc2cc(O)c(CO)cc2C(c2ccccc2)C1 (racemic)	–	> 1000 nM	–	> 1000 nM	> 1000 nM
CN1CCc2cc(O)c(CN)cc2C(c2ccccc2)C1 (racemic)	–	> 1000 nM	–	> 1000 nM	> 1000 nM
CN1CCc2cc(N)ccc2C(c2ccccc2)C1 (racemic)	–	> 1000 nM	–	> 1000 nM	> 1000 nM
CN1CCc2ccc(N)cc2C(c2ccccc2)C1 (racemic)	–	583 nM	–	> 1000 nM	> 1000 nM
CNc1ccc2c(c1)C(c1ccccc1)CN(C)CC2 (racemic)	–	> 1000 nM	–	> 1000 nM	–
CN1CCc2ccc(N(C)C)cc2C(c2ccccc2)C1 (racemic)	–	> 1000 nM	–	> 1000 nM	–
CN1CCc2cc3oc(=O)[nH]c3cc2C(c2ccccc2)C1 (racemic)	–	> 1000 nM	–	> 1000 nM	–
CN1CCc2cc3c(cc2C(c2ccccc2)C1)NC(=O)CO3 (racemic)	–	> 1000 nM	–	> 1000 nM	–
CN1CCc2cc3ocnc3cc2C(c2ccccc2)C1 (racemic)	–	> 1000 nM	–	> 1000 nM	–
CN1CCN(c2nc3cc4c(cc3o2)CCN(C)CC4c2ccccc2)CC1 (racemic)	–	> 1000 nM	–	> 1000 nM	–
CCN(CC)c1cc2c(cc1O)C(c1ccccc1)CN(C)CC2 (racemic)	–	> 1000 nM	–	> 1000 nM	> 1000 nM
